Assay results taken from ChEMBL document CHEMBL4680134, “Structural optimization of natural product nordihydroguaretic acid to discover novel analogues as AcrB inhibitors” (Eur J Med Chem, 2020).
Active and inactive are the calls of the source. No cut-off for these calls is given here.

Assays:
[1] = target: T1, Multidrug efflux pump subunit AcrB (Escherichia coli (strain K12)) (UniProt P31224); assay: Inhibition of AcrB in Escherichia coli BW25113 assessed as potentiation of tetraphenylphosphonium induced antibacterial activity by measuring tetraphenylphosphonium MIC at 8 ug/ml measured after 18 hrs by checkerboard titration method (reference value: 1024 ug/ml); conditions: dose 8.0 µg/ml
T1 sequence (whole entry): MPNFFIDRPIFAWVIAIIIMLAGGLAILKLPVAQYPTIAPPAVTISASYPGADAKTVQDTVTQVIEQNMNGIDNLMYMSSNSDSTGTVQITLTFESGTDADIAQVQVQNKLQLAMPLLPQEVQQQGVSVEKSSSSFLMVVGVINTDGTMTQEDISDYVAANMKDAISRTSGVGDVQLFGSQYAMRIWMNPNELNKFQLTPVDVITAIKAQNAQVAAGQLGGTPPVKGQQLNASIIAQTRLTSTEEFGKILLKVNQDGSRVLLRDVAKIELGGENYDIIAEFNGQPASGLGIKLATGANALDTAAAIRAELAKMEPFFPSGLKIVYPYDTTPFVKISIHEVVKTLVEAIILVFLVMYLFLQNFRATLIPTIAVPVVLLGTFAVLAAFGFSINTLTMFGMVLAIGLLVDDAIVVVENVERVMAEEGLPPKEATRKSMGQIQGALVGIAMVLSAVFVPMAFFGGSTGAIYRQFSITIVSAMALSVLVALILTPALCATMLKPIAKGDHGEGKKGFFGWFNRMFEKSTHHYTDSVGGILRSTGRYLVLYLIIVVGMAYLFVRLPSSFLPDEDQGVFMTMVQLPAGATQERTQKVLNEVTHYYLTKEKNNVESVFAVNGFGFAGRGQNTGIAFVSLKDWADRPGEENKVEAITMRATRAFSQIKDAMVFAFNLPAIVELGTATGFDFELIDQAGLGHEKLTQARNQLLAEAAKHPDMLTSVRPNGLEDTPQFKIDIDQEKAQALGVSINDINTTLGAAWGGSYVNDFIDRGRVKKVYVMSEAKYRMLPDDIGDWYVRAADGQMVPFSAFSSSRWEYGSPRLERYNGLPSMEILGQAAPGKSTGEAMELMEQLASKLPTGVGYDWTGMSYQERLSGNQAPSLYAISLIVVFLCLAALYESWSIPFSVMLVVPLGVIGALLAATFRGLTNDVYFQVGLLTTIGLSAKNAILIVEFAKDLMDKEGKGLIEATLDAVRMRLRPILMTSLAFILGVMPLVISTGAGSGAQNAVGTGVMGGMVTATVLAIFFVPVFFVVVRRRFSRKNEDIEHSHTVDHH

[2] = target: T1, Multidrug efflux pump subunit AcrB (Escherichia coli (strain K12)); assay: Inhibition of AcrB in Escherichia coli BW25113 assessed as potentiation of levofloxacin induced antibacterial activity by measuring levofloxacin MIC at 32 ug/ml measured after 18 hrs by checkerboard titration method (reference value: 0.06 ug/ml); conditions: dose 32.0 µg/ml
[3] = target: T1, Multidrug efflux pump subunit AcrB (Escherichia coli (strain K12)); assay: Inhibition of AcrB in Escherichia coli BW25113 assessed as potentiation of erythromycin induced antibacterial activity by measuring erythromycin MIC at 8 ug/ml measured after 18 hrs by checkerboard titration method (reference value: 64 ug/ml); conditions: dose 8.0 µg/ml
[4] = target: T1, Multidrug efflux pump subunit AcrB (Escherichia coli (strain K12)); assay: Inhibition of AcrB in Escherichia coli BW25113 assessed as potentiation of chloramphenicol induced antibacterial activity by measuring chloramphenicol MIC at 8 ug/ml measured after 18 hrs by checkerboard titration method (reference value: 8 ug/ml); conditions: dose 8.0 µg/ml
[5] = target: T1, Multidrug efflux pump subunit AcrB (Escherichia coli (strain K12)); assay: Inhibition of AcrB in Escherichia coli BW25113 assessed as potentiation of chloramphenicol induced antibacterial activity by measuring chloramphenicol MIC at 32 ug/ml measured after 18 hrs by checkerboard titration method (reference value: 8 ug/ml); conditions: dose 32.0 µg/ml
[6] = Growth inhibition of Escherichia coli harboring AcrB deletion mutant at 64 ug/ml after 18 hrs by broth microdilution assay; conditions: dose 64 µg/ml
Procedure, shortened: (§1)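 MIC determined by 96-well broth microdilution in E. coli BW25113 expressing AcrB ((+)AcrB) and an isogenic acrB-deleted strain ((-)AcrB). Used to set the compound concentrations for synergy testing that produce no direct antibacterial effect.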

[7] = Growth inhibition of Escherichia coli BW25113 expressing AcrB at 512 ug/ml after 18 hrs by broth microdilution assay; conditions: dose 512 µg/ml; procedure, shortened: as §1
[8] = target: T1, Multidrug efflux pump subunit AcrB (Escherichia coli (strain K12)); assay: Inhibition of AcrB in Escherichia coli BW25113 assessed as reduction in glucose-induced nile red efflux at 500 uM preincubated for 15 mins followed by nile red addition and incubated for 3 hrs in shaker in presence of CCCP by fluorimetric analysis; conditions: time 195.0 min
Procedure, shortened: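 Wild-type E. coli cells with active AcrB were preloaded with Nile Red, with or without compound, before fluorescence recording began. At 100 sec, 0.2% glucose was added to re-energize the cells and trigger efflux, which was followed by fluorometry. An acrB-deleted isogenic strain served as the maximum-accumulation (no-efflux) reference. Triplicate experiments used different cell batches.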

[9] = target: T1, Multidrug efflux pump subunit AcrB (Escherichia coli (strain K12)); assay: Inhibition of AcrB in Escherichia coli BW25113 assessed as potentiation of levofloxacin induced antibacterial activity by measuring levofloxacin MIC at 8 ug/ml measured after 18 hrs by checkerboard titration method (reference value: 0.06 ug/ml); conditions: dose 8.0 µg/ml
[10] = target: T1, Multidrug efflux pump subunit AcrB (Escherichia coli (strain K12)); assay: Inhibition of AcrB in Escherichia coli BW25113 assessed as potentiation of rifampicin induced antibacterial activity by measuring rifampicin MIC at 8 ug/ml measured after 18 hrs by checkerboard titration method (reference value: 16 ug/ml); conditions: dose 8.0 µg/ml
[11] = target: T1, Multidrug efflux pump subunit AcrB (Escherichia coli (strain K12)); assay: Inhibition of AcrB in Escherichia coli BW25113 assessed as potentiation of rifampicin induced antibacterial activity by measuring rifampicin MIC at 128 ug/ml measured after 18 hrs by checkerboard titration method (reference value: 16 ug/ml); conditions: dose 128.0 µg/ml
[12] = target: T1, Multidrug efflux pump subunit AcrB (Escherichia coli (strain K12)); assay: Inhibition of AcrB in Escherichia coli BW25113 assessed as potentiation of chloramphenicol induced antibacterial activity by measuring chloramphenicol MIC at 64 ug/ml measured after 18 hrs by checkerboard titration method (reference value: 8 ug/ml); conditions: dose 64.0 µg/ml
[13] = target: T1, Multidrug efflux pump subunit AcrB (Escherichia coli (strain K12)); assay: Inhibition of AcrB in Escherichia coli BW25113 assessed as potentiation of erythromycin induced antibacterial activity by measuring erythromycin MIC at 64 ug/ml measured after 18 hrs by checkerboard titration method (reference value: 64 ug/ml); conditions: dose 64.0 µg/ml

MIC [1] [µg/mL] | MIC [2] [µg/mL] | MIC [3] [µg/mL] | MIC [4] [µg/mL] | MIC [5] [µg/mL] | inhibition [8] | MIC [9] [µg/mL] | MIC [10] [µg/mL] | MIC [11] [µg/mL] | MIC [12] [µg/mL] | MIC [13] [µg/mL] | SMILES | growth inhibition (GI) [6] | growth inhibition (GI) [7]
1020 | 0.06 | 64 | 8 | 4 | Active | 0.06 | 16 | 16 | 4 | 32 | Nc1ccc(C(=O)NCCc2ccc(O)c(O)c2)cc1 | Non-Toxic | Non-Toxic
1020 | 0.06 | 64 | 8 | 8 | Active | 0.06 | 16 | 16 | 4 | 64 | Nc1ccccc1C(=O)NCCc1ccc(O)c(O)c1 | Non-Toxic | Non-Toxic
